# According to PubChem BioAssay:
# Unmarked numbers belong to inactive results. Results filed as inconclusive are left out. Active and inactive are the calls of the source.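 Rule for the calls, unless noted: active = viability increase at or above a cutoff of the median across tested compounds plus 3 SD (cut at about 8.5% in these data, passing the limit was not always enough); inconclusive = some gains above the cutoff, reason not given; inactive = the rest.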
# Key:
# [1] = OD615 S. cerevisiae growth inhibition, permissive medium, pilot counter-assay, permissive growth control for S. cerevisiae lifespan shortening project (AID 705;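 active = growth inhibition above 25% in both replicates, a cutoff set 3 SD above the mean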); details: OD615, 24 h, at 10 µM, active compounds read high
# Procedure, shortened: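 System: Engineered DeaD yeast | Buffer or medium: SC raffinose/galactose permissive medium | Doses: 10 µM single dose, 0.25% DMSO | Times: 24 h exposure, 30 °C | Measured by: OD615 turbidity read | Read-out: Yeast growth inhibition indicated by reduced 24 h OD615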
# [2] = Restrictive medium S. cerevisiae growth inhibition, OD615, pilot screen of yeast lifespan reduction project, restrictive growth control (AID 706;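 active = growth inhibition above a set limit, 3 SD over mean compound inhibition, in both replicates, cut at about 43% in these data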;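 note: modified DeaD lifespan yeast strain shifted to restrictive glucose medium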); details: OD615, 48 h, at 10 µM, active compounds read high
# Procedure, shortened: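 Assay system: engineered S. cerevisiae DeaD strain; Buffer or medium: CSMM-D glucose medium; Dosing: 10 µM compound, 0.25% DMSO; Times: cell pre-growth 4 h, compound exposure 48 h, 30 °C; Detection: absorbance (optical density) measured at 615 nm.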
# [3] = viability gain of MRP-1-high H69AR cells under doxorubicin, pilot screen, MRP-1 activator project, CellTiter-Glo, duplicate (AID 807); details: H69AR viability with doxorubicin, CellTiter-Glo luminescence; at 10 µM; active compounds read high;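 note: compound pretreatment 18-22 h then 72 h combined with doxorubicin; 0% = doxorubicin alone and 100% = vehicle without doxorubicin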
# [4] = growth suppression of beta-catenin knockout HCT116, pilot screen, human colon tumor cells (AID 823;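 active = cell viability at or below a set limit in both duplicate runs, the limit being the all-compound median minus 4 SD, cut at about 23% in these data, passing the limit was not always enough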;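 note: 0% = wells killed by 20 µM Hyamine and 100% = untreated DMSO cell wells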); details: CellTiter-Glo, 60 h, at 10 µM, active compounds read low
# [5] = growth suppression of PTEN-deleted HCT116, pilot screen, cell-based, HCT116 clonal line, CellTiter-Glo (AID 824;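 active = viability at or below 27.92% in each of two runs, the all-compound median minus 4 SD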;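 note: 0% = 20 µM Hyamine control and 100% = vehicle cell control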); details: 60 h, at 10 µM, active compounds read low
# [6] = inhibitors of the yeast RAM network, pilot screen, dse1pr::URA3 reporter, 5-FOA selection (AID 869;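 active = inhibition over a set limit, the all-compound mean plus 3 SD, in both replicate runs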;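 note: 0% = DMSO wells with no growth and 100% = 10 µM 1-NA-PP1 with full growth; RAM network block rescues cells from 5-FOA so hits raise OD615 growth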); details: S. cerevisiae dse1pr::URA3 5-FOA growth, OD615, 2 d; at 10 µM; active compounds read high; strain carries analog-sensitive mutant Cbk1 kinase
# [7] = RAM signaling pathway blockade in yeast – S. cerevisiae, Pdr1DBD-CYC8 efflux-inhibited sensitized strain, primary screen (AID 1298;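 active = RAM network inhibition above 8.4% in each of two replicates, 3 SD over the compound average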;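 note: 0% = DMSO untreated cells without growth and 100% = 10 µM 1-NA-PP1 full growth; higher means more yeast growth rescued from 5-FOA killing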); details: S. cerevisiae cbk1-as DSE1-URA3 strain, 5-FOA growth OD615, 2 d; at 50 µM; active compounds read high
SMILES,growth inhibition [1] [%],growth inhibition [2] [%],viability increase [3] [%],viability [4] [%],viability [5] [%],inhibition [6] [%],RAM network inhibition [7]
CC(=O)Nc1nc2cc3c(cc2s1)OCO3,-3.77,-8.01,-1.9,96.4,91.9,1.81,5.55%
O=C(O)CCCCCN1C(=O)c2ccc(C(=O)O)cc2C1=O,-14.4,-10.8,1.08,103,105,1.88,6.72%
N#Cc1cccc(NC(=O)NCCc2c[nH]c3ccccc23)c1,-17.4,1.5,-4.55,93.1,90.2,-0.125,4.4%
CCCN(CCC)S(=O)(=O)c1ccc(C(=O)N2CCC(=O)c3ccccc32)cc1,-0.75,1.45,-5.63,81.2,89.7,2.23,0.93%
COc1ccccc1Nc1nc2ccccc2n1C,-11.6,-24.9,0.31,94.7,94.6,1.44,4.17%
CCCOc1ccc(S(=O)(=O)NCc2ccc(OC)cc2)cc1,-0.685,-1.88,-1.41,103,103,0.925,7.26%
CC(C)(C)N1C(=O)c2ccc(C(=O)Nc3nccs3)cc2C1=O,-7.12,-7.02,-0.27,106,103,0.64,0.63%
CC(c1ccccc1)C1C(C#N)=C(N)OC2=C1C(=O)CC(C)(C)C2 (stereo unspecified),-6.48,-7.79,-5.71,78.4,78.9,1.78,25.6% (active)
Cc1cc(C)cc(N(CC(=O)NCc2ccco2)S(=O)(=O)c2c(C)noc2C)c1,-22,-17.1,-4.19,95.2,84.5,2.42,5.53%
CCCSc1nnc2c(n1)OC(c1cccn1C)N(C(C)=O)c1ccccc1-2 (stereo unspecified),-1.32,-5.99,-2.06,97.7,104,0.505,3.57%
Cc1cc(S(=O)(=O)N2CCN(Cc3ccccc3)CC2)c(C)s1,-11.6,0.51,-1.58,77.1,81.1,1.35,4.48%
COc1ccc(OC)c(NC(=O)C2CCCN(S(=O)(=O)c3cccc4cccnc34)C2)c1 (stereo unspecified),-12.7,-10.7,-3.24,87.3,80.1,1.78,6.71%
CCOC(=O)CCc1n[nH]c(=O)[nH]c1=O,-3.33,5.9,-0.23,102,104,1.46,0%
COc1cccc(C2CC(c3ccc(Cl)cc3)n3nc(N)nc3N2)c1 (stereo unspecified),-3.76,1.46,0.04,100,91.1,1.63,7.39%
Cc1ccc(-c2c(C(=O)N3CCOCC3)oc(=O)c3ccccc23)cc1,-9.96,-6.92,-0.03,95.6,103,1.33,1.2%
COc1cc(C(=O)Nc2ccc(S(=O)(=O)N3CCCCC3C)cc2)cc(OC)c1OC (stereo unspecified),-18.5,-16.6,-4.48,69.9,65.7,1.7,4.51%
Cn1c2c(c(=O)n(C)c1=O)CN(Cc1ccco1)CN2,-2,5.18,-2.84,95.2,97.7,-0.115,-0.06%
Cc1ccc(-n2c(SCC(N)=O)nc3c([nH]c4ccccc43)c2=O)cc1,-15.5,-5.78,-2.14,91.3,87.5,0.24,-0.05%
